Activity calls are given as the source filed them. No cut-off for these calls is given here.
How the values were obtained:
[1] = target: Sodium channel protein type 5 subunit alpha (Homo sapiens, UniProt Q14524); assay: Inhibition of Nav1.5 channel (unknown origin) expressed in HEK293 cells at […] by patch clamp assay; type: cell-based
[2] = target: Sodium-dependent dopamine transporter (Homo sapiens) (UniProt Q01959); conditions: 10 mM
[3] = target: Sodium-dependent noradrenaline transporter (Homo sapiens) (UniProt P23975); assay: Displacement of [3H]-nisoxetine from norepinephrine transporter (unknown origin) at 0.1 mM relative to control
Chain of Sodium-dependent noradrenaline transporter (Homo sapiens) (P23975 whole entry): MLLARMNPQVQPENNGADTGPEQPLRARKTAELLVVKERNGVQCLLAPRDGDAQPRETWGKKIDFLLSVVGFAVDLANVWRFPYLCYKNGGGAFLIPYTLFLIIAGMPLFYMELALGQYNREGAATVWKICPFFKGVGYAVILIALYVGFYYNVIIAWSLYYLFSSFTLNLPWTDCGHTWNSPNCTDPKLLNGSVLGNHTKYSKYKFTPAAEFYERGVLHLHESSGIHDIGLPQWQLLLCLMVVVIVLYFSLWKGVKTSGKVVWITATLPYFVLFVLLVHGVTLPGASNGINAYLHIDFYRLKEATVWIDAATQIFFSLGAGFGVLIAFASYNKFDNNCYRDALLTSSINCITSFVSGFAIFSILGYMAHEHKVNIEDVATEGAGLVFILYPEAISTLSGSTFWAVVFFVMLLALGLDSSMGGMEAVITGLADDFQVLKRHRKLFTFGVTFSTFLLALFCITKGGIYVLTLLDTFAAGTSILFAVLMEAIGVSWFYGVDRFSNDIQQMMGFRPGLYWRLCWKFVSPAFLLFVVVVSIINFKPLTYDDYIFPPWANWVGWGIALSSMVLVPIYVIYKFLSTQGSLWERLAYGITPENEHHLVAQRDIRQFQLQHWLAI
How it was run: (§1)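 Competitive antagonist radioligand binding at monoamine transporters. Serotonin transporter is labelled with [³H]imipramine and norepinephrine transporter with [³H]nisoxetine. The compound was tested at three concentrations, and binding is expressed as percent inhibition of specific radioligand binding. Each value is the mean of two independent determinations.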

[4] = target: Sodium-dependent dopamine transporter (Homo sapiens) (UniProt Q01959); conditions: 1 mM
[5] = target: Sodium-dependent noradrenaline transporter (Homo sapiens) (UniProt P23975); assay: Displacement of [3H]-nisoxetine from norepinephrine transporter (unknown origin) at 10 mM relative to control; how it was run: as §1
[6] = tested on: NCI-H1650; assay: Cytotoxicity against human NCI-H1650 cells assessed as growth inhibition after 48 hrs by MTT assay; type: functional; conditions: NCI-H1650, 48 h
How it was run: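 H1650 cells were exposed to drug for 48 h at five concentrations bracketing 1–40 μM in 10 μM steps, with MTT read-out. GI50 is given only where the data form a sigmoidal dose response.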

[7] = target: Sodium-dependent noradrenaline transporter (Homo sapiens) (UniProt P23975); assay: Displacement of [3H]-nisoxetine from norepinephrine transporter (unknown origin) at 1 mM relative to control; how it was run: as §1
[8] = tested on: NCI-H1650; assay: Cell cycle arrest in human NCI-H1650 cells assessed as accumulation at sub-G1 phase at 1 to 40 uM by propidium iodide staining-based flow cytometric analysis; type: functional
[9] = target: D(3) dopamine receptor (Homo sapiens) (UniProt P35462); assay: Binding affinity to dopamine D3 receptor (unknown origin) at 0.1 mM by radioligand displacement assay relative to control
Chain of D(3) dopamine receptor (Homo sapiens) (P35462 whole entry): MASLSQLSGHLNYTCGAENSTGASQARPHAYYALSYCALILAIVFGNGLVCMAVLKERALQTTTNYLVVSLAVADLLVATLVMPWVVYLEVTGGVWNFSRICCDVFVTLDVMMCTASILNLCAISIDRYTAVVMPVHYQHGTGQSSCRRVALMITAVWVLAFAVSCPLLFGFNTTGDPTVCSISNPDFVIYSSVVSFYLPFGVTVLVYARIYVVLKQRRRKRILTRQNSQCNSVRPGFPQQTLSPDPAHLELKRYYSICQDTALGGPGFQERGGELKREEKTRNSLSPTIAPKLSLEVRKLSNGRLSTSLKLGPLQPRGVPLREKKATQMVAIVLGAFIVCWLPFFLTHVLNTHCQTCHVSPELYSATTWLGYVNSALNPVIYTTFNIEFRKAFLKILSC

[10] = target: D(1A) dopamine receptor (Homo sapiens) (UniProt P21728); assay: Binding affinity to dopamine D1 receptor (unknown origin) at 0.1 mM by radioligand displacement assay relative to control
Chain of D(1A) dopamine receptor (Homo sapiens) (P21728 whole entry): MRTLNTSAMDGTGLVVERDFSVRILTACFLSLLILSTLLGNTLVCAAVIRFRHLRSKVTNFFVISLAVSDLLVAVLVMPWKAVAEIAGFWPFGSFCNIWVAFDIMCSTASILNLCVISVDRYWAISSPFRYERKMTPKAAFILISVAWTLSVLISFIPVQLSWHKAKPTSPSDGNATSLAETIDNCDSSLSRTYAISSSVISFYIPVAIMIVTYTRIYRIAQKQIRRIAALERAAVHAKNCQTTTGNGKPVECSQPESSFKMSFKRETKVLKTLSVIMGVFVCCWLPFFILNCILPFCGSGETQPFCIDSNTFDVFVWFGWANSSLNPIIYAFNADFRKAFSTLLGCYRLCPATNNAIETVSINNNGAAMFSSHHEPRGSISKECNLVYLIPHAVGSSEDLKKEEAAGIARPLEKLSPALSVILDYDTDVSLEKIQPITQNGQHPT

[11] = AUCinfinity in mouse at 1 mg/kg, iv; type: ADME, organism-based; parameters: dose 1 mg/kg, time infinity, route intravenous; conditions: in vivo
[12] = target: D(3) dopamine receptor (Homo sapiens) (UniProt P35462); assay: Binding affinity to dopamine D3 receptor (unknown origin) at 1 mM by radioligand displacement assay relative to control
[13] = Volume of distribution at steady state in mouse at 1 mg/kg, iv; type: ADME, organism-based; conditions: in vivo, read-out: Vdss
[14] = Bioavailability in mouse at 10 mg/kg, ip; type: ADME, organism-based; conditions: in vivo
[15] = Half life in mouse at 10 mg/kg, po; type: ADME, organism-based; conditions: in vivo
[16] = Cmax in mouse at 10 mg/kg, po; type: ADME, organism-based; parameters: dose 10 mg/kg, route oral; conditions: in vivo
[17] = AUClast in mouse at 10 mg/kg, ip; type: ADME, organism-based; conditions: in vivo
[18] = Initial drug concentration in mouse at 1 mg/kg, iv; type: ADME, organism-based; conditions: in vivo
[19] = AUCinfinity in mouse at 1 mg/kg, ip; type: ADME, organism-based; parameters: time infinity, route intraperitoneal; conditions: in vivo
[20] = target: D(1A) dopamine receptor (Homo sapiens) (UniProt P21728); assay: Binding affinity to dopamine D1 receptor (unknown origin) at 1 mM by radioligand displacement assay relative to control
[21] = target: T1, D(4) dopamine receptor (Homo sapiens) (UniProt P21917); assay: Binding affinity to dopamine D4 receptor (unknown origin) at 0.1 mM by radioligand displacement assay relative to control
T1 sequence (whole entry): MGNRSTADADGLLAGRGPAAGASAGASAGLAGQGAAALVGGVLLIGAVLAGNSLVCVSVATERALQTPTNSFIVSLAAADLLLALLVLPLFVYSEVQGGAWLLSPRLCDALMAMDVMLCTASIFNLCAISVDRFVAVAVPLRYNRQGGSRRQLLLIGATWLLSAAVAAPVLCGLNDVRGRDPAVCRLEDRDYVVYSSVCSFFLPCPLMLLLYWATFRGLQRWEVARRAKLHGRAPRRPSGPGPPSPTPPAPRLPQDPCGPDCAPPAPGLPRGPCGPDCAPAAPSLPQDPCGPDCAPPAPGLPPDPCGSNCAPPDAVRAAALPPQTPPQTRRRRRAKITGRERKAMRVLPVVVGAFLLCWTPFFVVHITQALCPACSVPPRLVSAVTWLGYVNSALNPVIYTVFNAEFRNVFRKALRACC

[22] = target: D(1B) dopamine receptor (Homo sapiens) (UniProt P21918); assay: Binding affinity to dopamine D5 receptor (unknown origin) at 0.1 mM by radioligand displacement assay relative to control
Chain of D(1B) dopamine receptor (Homo sapiens) (P21918 whole entry): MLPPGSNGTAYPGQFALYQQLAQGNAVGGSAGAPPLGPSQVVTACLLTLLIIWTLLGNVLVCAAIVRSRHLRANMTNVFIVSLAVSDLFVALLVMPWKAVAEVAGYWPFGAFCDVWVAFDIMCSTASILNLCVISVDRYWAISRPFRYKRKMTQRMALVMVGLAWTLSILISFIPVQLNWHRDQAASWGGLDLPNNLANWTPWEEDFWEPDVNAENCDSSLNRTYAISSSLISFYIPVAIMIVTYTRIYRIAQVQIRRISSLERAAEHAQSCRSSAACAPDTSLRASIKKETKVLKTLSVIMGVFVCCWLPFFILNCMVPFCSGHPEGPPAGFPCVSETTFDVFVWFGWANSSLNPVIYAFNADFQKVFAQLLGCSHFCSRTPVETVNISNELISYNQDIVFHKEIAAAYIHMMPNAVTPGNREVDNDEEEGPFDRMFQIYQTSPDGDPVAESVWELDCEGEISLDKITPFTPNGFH

[23] = Oral bioavailability in mouse at 10 mg/kg; type: ADME, organism-based; conditions: in vivo
[24] = AUClast in mouse at 1 mg/kg, iv; type: ADME, organism-based; conditions: in vivo
[25] = target: D(2) dopamine receptor (Homo sapiens) (UniProt P14416); assay: Binding affinity to dopamine D2 receptor (unknown origin) at 0.1 mM by radioligand displacement assay relative to control
Chain of D(2) dopamine receptor (Homo sapiens) (P14416 whole entry): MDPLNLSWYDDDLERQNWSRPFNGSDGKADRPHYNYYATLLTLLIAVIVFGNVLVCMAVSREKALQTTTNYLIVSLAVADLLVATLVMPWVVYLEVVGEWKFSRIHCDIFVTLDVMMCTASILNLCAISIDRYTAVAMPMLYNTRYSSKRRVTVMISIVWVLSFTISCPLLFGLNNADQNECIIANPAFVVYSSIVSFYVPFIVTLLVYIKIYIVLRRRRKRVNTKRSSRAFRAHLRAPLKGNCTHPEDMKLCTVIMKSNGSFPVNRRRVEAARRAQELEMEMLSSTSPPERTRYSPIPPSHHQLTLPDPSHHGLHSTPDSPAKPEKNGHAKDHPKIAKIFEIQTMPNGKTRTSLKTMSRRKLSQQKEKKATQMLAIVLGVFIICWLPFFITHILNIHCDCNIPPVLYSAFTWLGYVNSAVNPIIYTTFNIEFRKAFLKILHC

[26] = tested on: Mus musculus; assay: Toxicity in mouse assessed as induction of lethargy at 10 mg/kg relative to control; type: organism-based; conditions: in vivo
[27] = AUCinfinity in mouse at 10 mg/kg, po; type: ADME, organism-based; parameters: dose 10 mg/kg, time infinity, route oral; conditions: in vivo
[28] = Clearance in mouse at 1 mg/kg, iv; type: ADME, organism-based; conditions: in vivo
[29] = AUClast in mouse at 10 mg/kg, po; type: ADME, organism-based; conditions: in vivo
[30] = Half life in mouse at 1 mg/kg, ip; type: ADME, organism-based; conditions: in vivo
[31] = tested on: NCI-H1650; assay: Cell cycle arrest in human NCI-H1650 cells assessed as accumulation at sub-G1 phase by propidium iodide staining-based flow cytometric analysis; type: functional
[32] = tested on: NCI-H1650; assay: Cytotoxicity against human NCI-H1650 cells assessed as reduction of colony formation at 20 to 40 uM after 7 days by crystal violet staining; type: functional, cell-based
[33] = target: D(2) dopamine receptor (Homo sapiens) (UniProt P14416); assay: Binding affinity to dopamine D2 receptor (unknown origin) at 1 mM by radioligand displacement assay relative to control
[34] = Tmax in mouse at 10 mg/kg, ip; type: ADME, organism-based; conditions: in vivo
[35] = Cmax in mouse at 10 mg/kg, ip; type: ADME, organism-based; parameters: dose 10 mg/kg, route intraperitoneal; conditions: in vivo
[36] = Tmax in mouse at 10 mg/kg, po; type: ADME, organism-based; conditions: in vivo
[37] = tested on: NCI-H1650; assay: Inhibition of ERK phosphorylation in human NCI-H1650 cells at 20 to 40 uM after 12 hrs by Western blot analysis; type: cell-based
[38] = target: RAC-alpha serine/threonine-protein kinase (Homo sapiens) (UniProt P31749); assay: Inhibition of AKT phosphorylation in human NCI-H1650 cells at 20 to 40 uM after 12 hrs by Western blot analysis; type: cell-based
[39] = target: D(1B) dopamine receptor (Homo sapiens) (UniProt P21918); assay: Binding affinity to dopamine D5 receptor (unknown origin) at 1 mM by radioligand displacement assay relative to control
[40] = target: T1, D(4) dopamine receptor (Homo sapiens); assay: Binding affinity to dopamine D4 receptor (unknown origin) at 1 mM by radioligand displacement assay relative to control
[41] = Half life in mouse at 1 mg/kg, iv; type: ADME, organism-based; conditions: in vivo

Chain of Sodium-dependent dopamine transporter (Homo sapiens) (Q01959 whole entry): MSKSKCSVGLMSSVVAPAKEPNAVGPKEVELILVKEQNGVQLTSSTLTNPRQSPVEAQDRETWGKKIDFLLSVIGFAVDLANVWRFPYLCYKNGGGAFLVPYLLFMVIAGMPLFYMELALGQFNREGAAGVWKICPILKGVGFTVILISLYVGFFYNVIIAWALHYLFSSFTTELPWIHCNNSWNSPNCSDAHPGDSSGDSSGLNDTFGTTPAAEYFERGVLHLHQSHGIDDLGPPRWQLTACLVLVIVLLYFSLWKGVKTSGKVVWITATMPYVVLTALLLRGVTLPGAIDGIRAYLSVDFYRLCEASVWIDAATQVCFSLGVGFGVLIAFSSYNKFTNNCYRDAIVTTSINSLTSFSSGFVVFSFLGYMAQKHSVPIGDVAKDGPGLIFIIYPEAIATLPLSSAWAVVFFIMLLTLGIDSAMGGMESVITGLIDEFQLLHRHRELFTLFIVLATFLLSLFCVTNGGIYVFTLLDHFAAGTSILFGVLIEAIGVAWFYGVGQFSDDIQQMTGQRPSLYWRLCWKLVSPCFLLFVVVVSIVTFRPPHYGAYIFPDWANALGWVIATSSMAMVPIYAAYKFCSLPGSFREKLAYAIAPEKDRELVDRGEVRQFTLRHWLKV
Chain of Sodium channel protein type 5 subunit alpha (Q14524 whole entry): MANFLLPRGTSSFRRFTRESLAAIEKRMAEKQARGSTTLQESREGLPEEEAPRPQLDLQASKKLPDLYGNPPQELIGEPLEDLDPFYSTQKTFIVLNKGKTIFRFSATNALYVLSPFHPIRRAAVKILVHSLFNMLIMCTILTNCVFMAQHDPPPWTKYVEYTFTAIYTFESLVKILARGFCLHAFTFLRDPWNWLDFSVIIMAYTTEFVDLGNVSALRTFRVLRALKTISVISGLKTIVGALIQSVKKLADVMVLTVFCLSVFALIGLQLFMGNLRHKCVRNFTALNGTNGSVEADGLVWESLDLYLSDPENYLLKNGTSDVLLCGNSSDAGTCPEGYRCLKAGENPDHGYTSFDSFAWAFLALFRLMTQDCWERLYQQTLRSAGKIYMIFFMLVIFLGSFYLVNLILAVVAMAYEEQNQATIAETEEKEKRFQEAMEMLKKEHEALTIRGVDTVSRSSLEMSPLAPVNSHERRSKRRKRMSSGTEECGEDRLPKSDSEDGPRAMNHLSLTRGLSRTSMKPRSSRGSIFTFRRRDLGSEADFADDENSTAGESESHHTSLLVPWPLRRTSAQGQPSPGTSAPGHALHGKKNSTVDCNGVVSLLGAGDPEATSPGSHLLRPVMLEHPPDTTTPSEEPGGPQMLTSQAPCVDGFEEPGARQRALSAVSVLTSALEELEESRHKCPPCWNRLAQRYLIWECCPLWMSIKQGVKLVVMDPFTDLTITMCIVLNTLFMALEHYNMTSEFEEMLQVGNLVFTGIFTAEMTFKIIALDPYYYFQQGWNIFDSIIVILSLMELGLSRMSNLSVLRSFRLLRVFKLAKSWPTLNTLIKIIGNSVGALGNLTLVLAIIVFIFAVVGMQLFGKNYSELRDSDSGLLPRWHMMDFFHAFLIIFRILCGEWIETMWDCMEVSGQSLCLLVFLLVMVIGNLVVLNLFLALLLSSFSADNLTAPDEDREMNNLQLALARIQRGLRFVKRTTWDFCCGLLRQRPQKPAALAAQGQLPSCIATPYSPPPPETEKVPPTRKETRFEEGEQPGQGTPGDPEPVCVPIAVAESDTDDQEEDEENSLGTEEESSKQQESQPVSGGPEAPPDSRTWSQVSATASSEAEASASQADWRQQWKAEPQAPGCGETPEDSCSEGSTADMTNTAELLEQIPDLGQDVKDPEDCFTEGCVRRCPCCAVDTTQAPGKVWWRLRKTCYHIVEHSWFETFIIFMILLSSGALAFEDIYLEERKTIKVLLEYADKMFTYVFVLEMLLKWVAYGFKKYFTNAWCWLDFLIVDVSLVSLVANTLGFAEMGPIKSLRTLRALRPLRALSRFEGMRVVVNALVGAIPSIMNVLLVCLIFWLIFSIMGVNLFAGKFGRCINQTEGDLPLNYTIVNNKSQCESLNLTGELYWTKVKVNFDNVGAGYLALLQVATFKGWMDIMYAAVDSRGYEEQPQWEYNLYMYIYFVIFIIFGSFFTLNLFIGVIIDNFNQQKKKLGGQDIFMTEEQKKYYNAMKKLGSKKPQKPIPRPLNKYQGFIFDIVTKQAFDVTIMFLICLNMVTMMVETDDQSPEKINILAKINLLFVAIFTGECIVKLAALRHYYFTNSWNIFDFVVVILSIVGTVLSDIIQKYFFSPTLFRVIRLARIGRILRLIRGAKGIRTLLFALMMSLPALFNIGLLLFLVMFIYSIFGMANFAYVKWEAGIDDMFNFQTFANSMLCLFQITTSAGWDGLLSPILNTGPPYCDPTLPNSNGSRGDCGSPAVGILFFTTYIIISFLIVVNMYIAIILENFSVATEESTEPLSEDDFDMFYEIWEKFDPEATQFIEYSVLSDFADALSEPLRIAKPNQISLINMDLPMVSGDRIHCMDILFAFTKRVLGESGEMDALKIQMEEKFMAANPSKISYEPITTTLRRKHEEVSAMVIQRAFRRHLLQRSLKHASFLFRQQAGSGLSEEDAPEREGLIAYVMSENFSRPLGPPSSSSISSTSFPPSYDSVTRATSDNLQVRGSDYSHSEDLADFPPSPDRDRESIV

| SMILES | GI50 [6] [µM] | Activity [8] | inhibition [9] [%] | inhibition [10] [%] | AUC(0-inf) [11] [ng·h/mL] | inhibition [12] [%] | Vd [13] [L/kg] | bioavailability [14] [%] | half-life [15] [h] | Cmax [16] [ng/mL] | AUC(0-t) [17] [ng·h/mL] | C0 [18] [ng/mL] | AUC(0-inf) [19] [ng·h/mL] | inhibition [20] [%] | inhibition [21] [%] | inhibition [22] [%] | bioavailability [23] [%] | AUC(0-t) [24] [ng·h/mL] | Activity [26] | inhibition [33] [%] | also measured |
| --- | --- | --- | --- | --- | --- | --- | --- | --- | --- | --- | --- | --- | --- | --- | --- | --- | --- | --- | --- | --- | --- |
| CN(C)CCCN1c2ccccc2CCc2ccc(Cl)cc21 [CLOMIPRAMINE] | > 40 | Active | – | – | – | – | – | – | – | – | – | – | – | – | – | – | – | – | – | – | inhibition (INH) [1]: Active; inhibition [2]: 60%; inhibition [3]: 5%; inhibition [4]: 14%; inhibition [5]: 100%; inhibition [7]: 90% |
| COC(=O)NCCCN1c2ccccc2Sc2ccc(Cl)cc21 | > 40 | – | < 5 | < 5 | 317 | 22 | 1.76 | 46.6 | 1.19 | 349 | 1450 | 1200 | 1450 | 14 | < 5 | < 10 | 15.8 | 310 | Non-toxic | 21 | inhibition [25]: < 5%; AUC(0-inf) [27]: 498 ng·h/mL; clearance [28]: 52.5 mL/min/kg; AUC(0-t) [29]: 489 ng·h/mL; half-life [30]: 2.87 h; Activity [31]: Dose-dependent effect; Activity [32]: Active; Tmax [34]: 0.25 h; Cmax [35]: 859 ng/mL; Tmax [36]: 0.5 h |
| CN1CCN(CCCN2c3ccccc3Sc3ccc(C(F)(F)F)cc32)CC1 [TRIFLUOPERAZINE] | 12.2 | Active | > 95 | > 95 | – | > 95 | – | – | – | – | – | – | – | > 95 | 73 | 81 | – | – | Toxic | > 95 | inhibition [37]: Active; inhibition [38]: Active; inhibition [39]: > 95%; inhibition [25]: > 95%; inhibition [40]: > 95% |
| Cc1ccc(S(=O)(=O)NCCCN2c3ccccc3Sc3ccc(Cl)cc32)cc1 | > 40 | – | – | < 5 | 1500 | – | 0.72 | 50.2 | 3.14 | 834 | 7440 | 2970 | 7570 | 12 | – | < 10 | 16.9 | 1480 | Non-toxic | 14 | half-life [41]: 1.36 h; AUC(0-inf) [27]: 2510 ng·h/mL; clearance [28]: 11.1 mL/min/kg; AUC(0-t) [29]: 2500 ng·h/mL; half-life [30]: 4.35 h; Activity [31]: Dose-dependent effect; Activity [32]: Active; Tmax [34]: 1 h; Cmax [35]: 2250 ng/mL; Tmax [36]: 0.5 h |

Source: ChEMBL document CHEMBL3611968, “Reengineered tricyclic anti-cancer agents” (Bioorg Med Chem, 2015)
